Sampled rows, rich in hits. Any-hit rate of the full collection: about 1.4%.
Tn7 DDE FP = inhibitors of Tn7 peptide binding to fibrin DD(E), primary screen, biochemical, fluorescence polarization, human fibrin, Tn7 probe; inhibition, % at 8.3 µM; actives 0.13% (n = 370,000); AID 720508, 2013; FP displacement of FITC-Tn7 peptide from fibrin DD(E); 0% = median of compound wells per plate;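 active means inhibition above the mean of compounds falling within the control limits plus 3 SD of them, cut at about 14% in these data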;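 further: 0% = plate median of compound wells and 100% = 10 µM Aha-Tn7 peptide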
Target sequence (P02675 whole entry, looked up): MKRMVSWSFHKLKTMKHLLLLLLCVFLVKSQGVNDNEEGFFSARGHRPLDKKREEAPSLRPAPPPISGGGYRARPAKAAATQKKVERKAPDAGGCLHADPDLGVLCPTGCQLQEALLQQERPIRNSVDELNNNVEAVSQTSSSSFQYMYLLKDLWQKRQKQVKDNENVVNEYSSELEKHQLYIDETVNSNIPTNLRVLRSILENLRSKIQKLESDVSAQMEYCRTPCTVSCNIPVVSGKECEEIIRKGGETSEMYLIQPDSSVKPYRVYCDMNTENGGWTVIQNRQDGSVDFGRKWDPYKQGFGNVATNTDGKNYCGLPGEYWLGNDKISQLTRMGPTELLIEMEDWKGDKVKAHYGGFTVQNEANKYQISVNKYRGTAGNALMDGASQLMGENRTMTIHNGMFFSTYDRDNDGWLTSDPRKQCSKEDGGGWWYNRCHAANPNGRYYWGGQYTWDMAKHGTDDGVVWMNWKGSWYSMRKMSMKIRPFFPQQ
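Test system – human fibrin DD(E) · Times – 10 min preincubation, 3 h with tracer, room temperature · Detection – fluorescence polarization of the labelled Tn7 tracer · Measure – percent inhibition normalized to high-control wells · Benchmarks – high control wells with 10 µM unlabelled Aha-Tn7 peptide (full inhibition) · Repeats – singlicate testing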
CAL PDZ FP-1 = untagged CAL PDZ binding inhibitors, primary screen, biochemical, fluorescence polarization, HTS. purified CAL PDZ, TMR-peptide fluorescence polarization, 1 h. AID 602252, 2012. Golgi-associated PDZ and coiled-coil motif-containing protein (Homo sapiens), Q9HD26. actives 0.92% (n = 300,000). inhibition, % at 24.9 µM;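 active means mean inhibition of at least 30% with at least half of replicates also reaching 30%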;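 further: 0% = DMSO neutral control and 100% = excess unlabeled competitor peptide PRC23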
Arr AP2 block = inhibitors of beta-arrestin/AP2 binding, primary screen, biochemical, GPCR trafficking, flow cytometry; beta-arrestin 1 C-terminal peptide binding to AP2 beta2-adaptin appendage (human); actives 0.31% (n = 340,000); FITC-arrestin peptide / GST-AP2 beads; AP2 beta2 appendage carries R879A mutation; inhibition, % at 10 µM;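 active means inhibition above a set limit, near 3 SD of compounds lacking own fluorescence, cut at about 54% in these data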;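 further: plate controls were DMSO wells for no effect and 5 µM unlabelled arrestin peptide for full effect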
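System: GST-AP2 R879A glutathione beads | Also added: FITC-arrestin peptide, 50 nM | Times: 12 min plus 1 h, RT | Signal: Bead flow cytometry, FITC channel | Buffer or medium: PBS with 0.05% Tween 20 and 0.1% BSA | Read-out basis: Percent drop in bead-associated FITC signal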
CAL PDZ FP-2 = CAL PDZ peptide-binding inhibitors, primary screen, biochemical, fluorescence polarization, Cer-tagged CAL PDZ, HTS; purified CAL PDZ, TMR-peptide fluorescence polarization, 1 h; inhibition, % at 20 µM; actives 0.02% (n = 330,000);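 active means highest replicate inhibition of at least 40%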;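 further: plate controls were DMSO neutral control wells for no effect and unlabeled competitor peptide control wells for full effect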
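Assay system – tagged CAL PDZ protein CerCALP, purified · Timing – 1 h at RT · Compound – single point, 20 µM · Measured by – fluorescence polarization from S- and P-plane intensities, G-factor corrected · Evaluation – inhibition from polarization loss · Probe or stimulus – TMR reporter peptide T*-PRC34 · Buffer or medium – pH 7.4 phosphate-saline buffer, reducing agent, detergent, IgG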
Tn6 DDE FP = inhibitors of Tn6 peptide binding to fibrin DD(E), primary screen, biochemical, fluorescence polarization, human fibrin, Tn6 probe | Fibrinogen beta chain (Homo sapiens), P02675 | Fibrin DD(E) TRITC-Tn6 fluorescence polarization displacement | inhibition, % at 8.3 µM | actives 0.21% (n = 370,000) | AID 720509, 2013;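 active means inhibition above a per-campaign cutoff: mean of compounds within control limits plus 3 SD, cut at about 15% in these data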;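 further: 0% = median of all compound wells on the plate and 100% = blocking peptide control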
DDE Tn7 confirm = inhibitors of Tn7 peptide binding to fibrin DD(E), confirmation, biochemical, fluorescence polarization, human fibrin, Tn7 probe; FP displacement of TRITC-Tn7 peptide from DD(E); 0% set at plate's compound-well median; inhibition, % at 8.3 µM; actives 5% (n = 460); shares compounds with Tn7 DDE FP;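 active means inhibition above the campaign cutoff, the mean of compounds within control limits plus 3 SD, cut at about 14% in these data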;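 further: 100% = median FP of high control wells holding Aha-Tn7 inhibitor peptide; displacers lower polarization since freed probe rises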
Tn7 DDE ctr = counter-screen hit for Tn7 peptide-fibrin DD(E) binding disruption; shares compounds with Tn7 DDE FP; TRITC-Tn7 probe displacement, fluorescence polarization; inhibition, % at 8.3 µM; actives 3% (n = 460);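 active means inhibition above the cutoff, the mean of compounds lying between the control bounds plus 3 SD of those compounds, cut at about 17% in these data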;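 further: 0% = median of compound sample wells and 100% = excess unlabeled Aha-Tn7 peptide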
Tn6 DDE ctr = counter-screen hit for Tn6 peptide-fibrin DD(E) binding disruption. shares compounds with Tn6 DDE FP. TRITC-Tn6 fluorescence polarization displacement; 0% = median of compound wells, not DMSO. inhibition, % at 8.3 µM. actives 2% (n = 680). AID 720621;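 active means inhibition above the mean of test compounds lying between the control limits plus 3 SD of those, cut at about 14% in these data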;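 further: 0% = median of compound wells and 100% = wells with Aha-Tn7 blocking peptide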
DDE Tn6 confirm = inhibitors of Tn6 peptide binding to fibrin DD(E), confirmation, biochemical, fluorescence polarization, human fibrin, Tn6 probe | shares compounds with Tn6 DDE FP | FP displacement of TRITC-Tn6 peptide from DD(E); 0% = per-plate median of test wells | inhibition, % at 8.3 µM | actives 10% (n = 680) | AID 720631, 2013;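 active means inhibition above the mean of compounds lying within the control limits plus 3 SD, cut at about 16% in these data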;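 further: 100% = high control wells holding a competing inhibitor peptide at 10 µM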
* = called active by the depositor; x = no result given.

SMILES	Tn7 DDE FP	CAL PDZ FP-1	Arr AP2 block	CAL PDZ FP-2	Tn6 DDE FP	DDE Tn7 confirm	Tn7 DDE ctr	Tn6 DDE ctr	DDE Tn6 confirm
Cc1ccc([C@H]2N[C@]3(CCCN(CC4CCCCC4)C3=O)[C@H]3C(=O)N(C)C(=O)[C@@H]23)cc1	3	x	x	x	6	x	x	x	x
CCCC(=O)Nc1cc(OC)c(NC(=S)Nc2cccc(C)c2)cc1OC	-3	x	x	x	26*	x	x	-3	-18
CC1(C)CC(=O)C(C=Nc2ccc(C(=O)c3ccccc3)cc2N=CC2=C(O)CC(C)(C)CC2=O)=C(O)C1	14*	3	7	0	19*	6	-3	6	-3
Cc1ccc(C(C(=O)NCC2CCCO2)N(Cc2ccccc2F)C(=O)Cn2nnc(-c3cccs3)n2)cc1 (stereo not given)	19*	2	-3	0	1	10	6	x	x
CNCCC1Sc2ccccc2Oc2ccccc21 (stereo not given)	14*	1	8	-3	9	-1	-2	x	x
COCc1nnc(NS(=O)(=O)c2ccc(C)cc2)s1	3	3	4	-1	9	x	x	x	x
COc1ccc2ccccc2c1C(O)c1nccn1C (stereo not given)	33*	-4	-5	0	17*	17*	4	17*	4
COC(=O)c1cc(Br)c(=O)n(CCN2CCCC2)c1	2	-4	-4	-2	17*	x	x	-3	-5
COc1ccc2c(c1OC)c(=O)n1c3ccc(OC(C)C(=O)NCCN4CCOCC4)cc3c3ccnc2c31 (stereo not given)	2	-9	7	0	27*	x	x	-5	-5
O=C(OCC(=O)c1ccccc1)C1=NN(c2ccccc2)C(=O)CC1	0	x	7	0	7	x	x	x	x
N=c1c[n+](N2CCOCC2)[n-]o1	1	2	0	1	19*	x	x	-8	-19
C[C@@H]1COC(=O)[C@H](Cc2ccc(F)cc2)C/C=C\C[C@@H](CC(=O)NCCO)C(=O)N1	15*	0	-2	-1	9	-7	-11	x	x
CN1CCCN(C(=O)CSc2nnc(-c3cccnc3)n2C2CCCCC2)CC1	12	x	x	x	-5	x	x	x	x
CC(=O)Nc1cccc(NC(=O)CSc2nnc3ccccn23)c1	0	5	8	0	5	x	x	x	x
O=C1c2ccccc2C(=O)c2c1cccc2N1CCCC1	-3	1	41	2	4	x	x	x	x
COC(=O)CC1(C(=O)OC)Nc2cc(Cl)c(Cl)cc2S(=O)(=O)N1O (stereo not given)	88*	x	x	x	124*	60*	58*	60*	58*
O=c1[nH]cnc2c1c(-c1ccccc1)cn2-c1ccccc1	17*	-3	-9	-5	7	2	-7	x	x
Cc1ccc(NC(=O)c2sccc2-n2cccc2)c(Cl)c1	-1	0	-7	-2	2	x	x	x	x
CCN1/C(=C/c2ccc3cc(C)ccc3[n+]2CC)Sc2cc(C)ccc21	-15	-1	-74	-1	-2	x	x	x	x
O=C(OC12CCCN(C1)/C(=C/c1ccccc1)C2)c1ccc(Cl)cc1 (stereo not given)	3	x	x	x	3	x	x	x	x
COc1cccc(CN(C)CC(=O)NC(=O)NCc2ccco2)c1	-5	-2	19	-1	18*	x	x	-3	-2
Cc1cc2c(NC(=O)Nc3ccc(C(F)(F)F)cc3)cccc2nn1	-2	x	3	-8	108*	x	x	12	11
CCn1c(CSc2nnc(-c3ccncc3)n2CCOC)nc2cc(C(=O)O)ccc21	2	-2	-2	0	19*	x	x	-2	47*
C#CCOCCOCCOCCNc1nc(N2CCOCC2)nc(N2CCN(C(=O)[C@H](CCC(=O)O)n3cc(C(N)CO)nn3)CC2)n1 (stereo not given in full)	6	x	x	x	-2	x	x	x	x
Cc1ccc(S(=O)(=O)N2CCCC(C(=O)NCCN3CCC(Cc4ccccc4)CC3)C2)cc1 (stereo not given)	9	x	x	x	1	x	x	x	x
C[C@H]1CN(C(=O)OC(C)(C)C)CCN1c1ccc(N2CCS(=O)(=O)CC2)c(C#N)c1	3	x	x	x	3	x	x	x	x
COC(=O)CCC(=O)OC1(C)C(=O)C=C2C=C(C3CC3)N(C3CCCC3)C=C2C1=O (stereo not given)	-7	2	42	0	20*	x	x	-6	-9
O=C1c2ccccc2-c2onc3ccc(N4CCCC4)c1c23	32*	2	24	0	100*	6	93*	6	93*
